ChEMBL document CHEMBL3400013, “Synthesis and biological activity evaluation of hydrazone derivatives based on a Tröger's base skeleton” (Bioorg Med Chem, 2015)
Calls of active or inactive are those of the source. The calls are words filed in the database; no cut-off is given here.

Key:
[1] = system: BJ; assay: Selectivity index, ratio of IC50 for human BJ cells to IC50 for human K562-TAX cells; assay type: functional
[2] = system: BJ; assay: Selectivity index, ratio of IC50 for human BJ cells to IC50 for human CCRF-CEM cells; assay type: functional; conditions: pooled result: one value given for 2 cell lines, strains, targets or settings
[3] = system: Nucleic Acid; assay: Binding affinity to DNA (unknown origin) assessed as DNA intercalation by UV-visible spectrophotometry in presence of Ni2+; assay type: nucleic-acid assay
[4] = Metal chelating activity of the compound assessed as formation of Mg2+ complex by UV-vis spectrometry; assay type: physicochemical
[5] = system: HCT-116; assay: Selectivity index, ratio of IC50 for human MRC5 cells to IC50 for human HCT116 cells; assay type: functional
[6] = system: CCRF-CEM; assay: Cytostatic activity against human CCRF-CEM cells after 72 hrs by MTT assay; assay type: functional, cell-based
How it was run: (§1)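 Cells were seeded at 25,000–30,000 per well and pre-incubated for 24 h at 37°C in 5% CO2. Four-fold compound dilutions were added in duplicate and incubated for 72 h. MTT was added for 1–4 h, and formazan was dissolved in 10% aq SDS (pH 5.5) overnight at 37°C. OD was read at 540 nm. IC50 came from dose-response curves, mean ± SD of eight independent experiments.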

[7] = Metal chelating activity of the compound assessed as formation of Ni2+ complex by UV-vis spectrometry; assay type: physicochemical
[8] = system: CCRF-CEM; assay: Induction of apoptosis in human CCRF-CEM cells assessed as apoptotic cells at IC50 after 24 hrs by propidium iodide staining-based flow cytometry; assay type: functional
How it was run: (§2)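 Cells were then fixed in 70% ethanol, washed in hypotonic citrate buffer, treated with RNase (50 µg/mL) and stained with propidium iodide. Flow cytometry used a 488 nm laser. Apoptosis was scored as the percentage of particles with propidium content below G0/G1.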

[9] = system: Pseudomonas aeruginosa; assay: Antimicrobial activity against Pseudomonas aeruginosa CCM 395 up to 200 uM after 24 to 48 hrs by broth microdilution method; assay type: functional, organism-based
[10] = system: CCRF-CEM; assay: Induction of apoptosis in human CCRF-CEM cells assessed as inhibition of RNA synthesis at IC50 after 24 hrs by propidium iodide/BrU staining by flow cytometry; assay type: functional; parameters: scale not given: the % may be the effect or the level left
[11] = system: Candida albicans; assay: Antifungal activity against Candida albicans up to 200 uM after 24 to 48 hrs by broth microdilution method; assay type: functional, organism-based
[12] = system: Nucleic Acid; assay: Binding affinity to DNA (unknown origin) assessed as DNA intercalation by UV-visible spectrophotometry; assay type: nucleic-acid assay
[13] = Cytostatic activity against human p53-/- HCT116 cells after 72 hrs by MTT assay; assay type: functional, cell-based; conditions: HCT-116, 72 h; how it was run: as §1
[14] = system: CCRF-CEM; assay: Induction of apoptosis in human CCRF-CEM cells assessed as mitotic cells at IC50 after 24 hrs by pH3Ser10+ labeling-based flow cytometry; assay type: functional
[15] = Metal chelating activity of the compound assessed as formation of Zn2+ complex by UV-vis spectrometry; assay type: physicochemical
[16] = system: Escherichia coli; assay: Antimicrobial activity against Escherichia coli CCM 3954 up to 200 uM after 24 to 48 hrs by broth microdilution method; assay type: functional, organism-based
[17] = system: Candida tropicalis; assay: Antifungal activity against Candida tropicalis up to 200 uM after 24 to 48 hrs by broth microdilution method; assay type: functional, organism-based
[18] = system: CCRF-CEM; assay: Cell cycle arrest in human CCRF-CEM cells assessed as accumulation at S phase at 5 times IC50 after 24 hrs by propidium iodide staining-based flow cytometry; assay type: functional; how it was run: as §2
[19] = Cytostatic activity against human HCT116 cells after 72 hrs by MTT assay; assay type: functional, cell-based; conditions: HCT-116, 72 h; how it was run: as §1
[20] = Metal chelating activity of the compound assessed as formation of Ca2+ complex by UV-vis spectrometry; assay type: physicochemical
[21] = system: BJ; assay: Selectivity index, ratio of IC50 for human BJ cells to IC50 for human K562 cells; assay type: functional
[22] = system: Nucleic Acid; assay: Binding affinity to DNA (unknown origin) assessed as DNA intercalation by UV-visible spectrophotometry in presence of Fe3+; assay type: nucleic-acid assay
[23] = system: Nucleic Acid; assay: Binding affinity to DNA (unknown origin) assessed as DNA intercalation by UV-visible spectrophotometry in presence of Cu2+; assay type: nucleic-acid assay
[24] = Metal chelating activity of the compound assessed as formation of Cu2+ complex by UV-vis spectrometry; assay type: physicochemical
[25] = system: BJ; assay: Selectivity index, ratio of IC50 for human BJ cells to IC50 for human CEM-DNR cells; assay type: functional
[26] = Metal chelating activity of the compound assessed as formation of Mn2+ complex by UV-vis spectrometry; assay type: physicochemical
[27] = Cytostatic activity against human CEM-DNR cells after 72 hrs by MTT assay; assay type: functional, cell-based; how it was run: as §1
[28] = Metal chelating activity of the compound assessed as formation of Cr3+ complex by UV-vis spectrometry; assay type: physicochemical
[29] = Cytostatic activity against human K562-TAX cells after 72 hrs by MTT assay; assay type: functional, cell-based; how it was run: as §1
[30] = system: BJ; assay: Selectivity index, ratio of IC50 for human BJ cells to IC50 for human p53-/- HCT116 cells; assay type: functional
[31] = system: CCRF-CEM; assay: Cell cycle arrest in human CCRF-CEM cells assessed as accumulation at S phase at IC50 after 24 hrs by propidium iodide staining-based flow cytometry; assay type: functional; how it was run: as §2
[32] = system: Nucleic Acid; assay: Binding affinity to DNA (unknown origin) assessed as DNA intercalation by UV-visible spectrophotometry in presence of Zn2+; assay type: nucleic-acid assay
[33] = Metal chelating activity of the compound assessed as formation of Co2+ complex by UV-vis spectrometry; assay type: physicochemical
[34] = system: BJ; assay: Selectivity index, ratio of IC50 for human BJ cells to IC50 for human HCT116 cells; assay type: functional
[35] = system: Staphylococcus aureus; assay: Antimicrobial activity against methicillin-resistant Staphylococcus aureus MRSA 4591 up to 200 uM after 24 to 48 hrs by broth microdilution method; assay type: functional, organism-based
[36] = system: CCRF-CEM; assay: Cell cycle arrest in human CCRF-CEM cells assessed as accumulation at G0/G1 phase at IC50 after 24 hrs by propidium iodide staining-based flow cytometry; assay type: functional; how it was run: as §2
[37] = system: A549; assay: Selectivity index, ratio of IC50 for human BJ cells to IC50 for human A549 cells; assay type: functional
[38] = system: Pseudomonas aeruginosa; assay: Antimicrobial activity against multidrug-resistant Pseudomonas aeruginosa A/16575 up to 200 uM after 24 to 48 hrs by broth microdilution method; assay type: functional, organism-based
[39] = system: CCRF-CEM; assay: Cell cycle arrest in human CCRF-CEM cells assessed as accumulation at G0/G1 phase at 5 times IC50 after 24 hrs by propidium iodide staining-based flow cytometry; assay type: functional; how it was run: as §2
[40] = system: Escherichia coli; assay: Antimicrobial activity against multidrug-resistant Escherichia coli C/16702 up to 200 uM after 24 to 48 hrs by broth microdilution method; assay type: functional, organism-based
[41] = system: BJ; assay: Cytostatic activity against human BJ cells after 72 hrs by MTT assay; assay type: ADME, cell-based; how it was run: as §1
[42] = system: CCRF-CEM; assay: Induction of apoptosis in human CCRF-CEM cells assessed as mitotic cells at 5 times IC50 after 24 hrs by pH3Ser10+ labeling-based flow cytometry; assay type: functional
[43] = system: Pichia kudriavzevii; assay: Antifungal activity against Candida crusei up to 200 uM after 24 to 48 hrs by broth microdilution method; assay type: functional, organism-based
[44] = system: Enterococcus faecalis; assay: Antimicrobial activity against Enterococcus faecalis CCM 4224 up to 200 uM after 24 to 48 hrs by broth microdilution method; assay type: functional, organism-based
[45] = system: Nucleic Acid; assay: Binding affinity to DNA (unknown origin) assessed as DNA intercalation by UV-visible spectrophotometry in presence of Co2+; assay type: nucleic-acid assay

O=C(NN=C(c1ccccn1)c1ccccn1)c1ccc2c3c(ccc2c1)N1Cc2c(ccc4cc(C(=O)NN=C(c5ccccn5)c5ccccn5)ccc24)N(C3)C1
Ratio IC50 [1]: 2.8
Ratio IC50 [2]: 1.7
Activity [3]: Active
Activity [4]: Not Active
Ratio IC50 [5]: 3.4
IC50 [6]: 910 nM
Activity [7]: Active
Activity [8]: 12.04%
Activity [9]: inactive
Activity [10]: 60.37%
Activity [11]: inactive
Activity [12]: inactive
IC50 [13]: 780 nM
Activity [14]: 0.53%
Activity [15]: Active
Activity [16]: inactive
Activity [17]: inactive
Activity [18]: 68.14%
IC50 [19]: 460 nM
Activity [20]: Not Active
Ratio IC50 [21]: 2.4
Activity [22]: Active
Activity [23]: Active
Activity [24]: Active
Ratio IC50 [25]: 0.7
Activity [26]: Not Active
IC50 [27]: 2080 nM
Activity [28]: Not Active
IC50 [29]: 560 nM
Ratio IC50 [30]: 2
Activity [31]: 61.24%
Activity [32]: Active
Activity [33]: Active
Ratio IC50 [34]: 3.4
Activity [35]: inactive
Activity [36]: 28.27%
Ratio IC50 [37]: 0.8
Activity [38]: inactive
Activity [39]: 3.63%
Activity [40]: inactive
IC50 [41]: 2090 nM
Activity [42]: 1.72%
Activity [43]: inactive
Activity [44]: inactive
Activity [45]: Active

O=C(N/N=C/c1cc(O)ccc1O)c1ccc2c3c(ccc2c1)N1Cc2c(ccc4cc(C(=O)N/N=C/c5cc(O)ccc5O)ccc24)N(C3)C1
Ratio IC50 [1]: 13.8
Ratio IC50 [2]: 63.2
Activity [3]: Active
Activity [4]: Not Active
Ratio IC50 [5]: 9.1
IC50 [6]: 60 nM
Activity [7]: Active
Activity [8]: 3.99%
Activity [9]: inactive
Activity [10]: 48.47%
Activity [11]: inactive
Activity [12]: inactive
IC50 [13]: 120 nM
Activity [14]: 2.34%
Activity [15]: Active
Activity [16]: inactive
Activity [17]: inactive
Activity [18]: 58.22%
IC50 [19]: 390 nM
Activity [20]: Not Active
Ratio IC50 [21]: 8
Activity [22]: Active
Activity [23]: Active
Activity [24]: Active
Ratio IC50 [25]: 1.4
Activity [26]: Not Active
IC50 [27]: 2590 nM
Activity [28]: Not Active
IC50 [29]: 260 nM
Ratio IC50 [30]: 29
Activity [31]: 44.72%
Activity [32]: Active
Activity [33]: Active
Ratio IC50 [34]: 9.1
Activity [35]: inactive
Activity [36]: 37.38%
Ratio IC50 [37]: 20.9
Activity [38]: inactive
Activity [39]: 21.32%
Activity [40]: inactive
IC50 [41]: 6550 nM
Activity [42]: 2.39%
Activity [43]: inactive
Activity [44]: inactive
Activity [45]: Active

O=C(N/N=C/c1ccccc1O)c1ccc2c3c(ccc2c1)N1Cc2c(ccc4cc(C(=O)N/N=C/c5ccccc5O)ccc24)N(C3)C1
Ratio IC50 [1]: 0.4
Ratio IC50 [2]: 0.9
Activity [3]: Active
Activity [4]: Not Active
Ratio IC50 [5]: 0.8
IC50 [6]: 360 nM
Activity [7]: Active
Activity [8]: 18.07%
Activity [9]: inactive
Activity [10]: 59.79%
Activity [11]: inactive
Activity [12]: inactive
IC50 [13]: 190 nM
Activity [14]: 0.62%
Activity [15]: Active
Activity [16]: inactive
Activity [17]: inactive
Activity [18]: 37.75%
IC50 [19]: 390 nM
Activity [20]: Not Active
Ratio IC50 [21]: 0.6
Activity [22]: Active
Activity [23]: Active
Activity [24]: Active
Ratio IC50 [25]: 0.1
Activity [26]: Not Active
IC50 [27]: 4250 nM
Activity [28]: Not Active
IC50 [29]: 830 nM
Ratio IC50 [30]: 1.7
Activity [31]: 50.31%
Activity [32]: Active
Activity [33]: Active
Ratio IC50 [34]: 0.8
Activity [35]: inactive
Activity [36]: 30.6%
Ratio IC50 [37]: 0.3
Activity [38]: inactive
Activity [39]: 43.33%
Activity [40]: inactive
IC50 [41]: 270 nM
Activity [42]: 0.01%
Activity [43]: inactive
Activity [44]: inactive
Activity [45]: Active
